# Source: PubChem BioAssay (Johns Hopkins Ion Channel Center)
# In the library only some 3.5% were active in any assay of this set; here they are far more common.
# MrgX1 allo act: allosterically activates human MrgX1 receptor signaling | MrgX1-HEK293, Fluo-4 calcium flux, FDSS; active compounds read high | B-score at 10 µM | 310,000 tested, 0.63% active | Q96LB2;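 active means plate-corrected calcium response at least 3 library SD above typical, normal starting fluorescence, not activating the receptor alone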;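 further: compound read alongside a low EC10 to EC30 dose of BAM8-22 agonist; peak minus trough fluorescence over baseline measured at the second addition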
# Target sequence (Q96LB2 whole entry, looked up): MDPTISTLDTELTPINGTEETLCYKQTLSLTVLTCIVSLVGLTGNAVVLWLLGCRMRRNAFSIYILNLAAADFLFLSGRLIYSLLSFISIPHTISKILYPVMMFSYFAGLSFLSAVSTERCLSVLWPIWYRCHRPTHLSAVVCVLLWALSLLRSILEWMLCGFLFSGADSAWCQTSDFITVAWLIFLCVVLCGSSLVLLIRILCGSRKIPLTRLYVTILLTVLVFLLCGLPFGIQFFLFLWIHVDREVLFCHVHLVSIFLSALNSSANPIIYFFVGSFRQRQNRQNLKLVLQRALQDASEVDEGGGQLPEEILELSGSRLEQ
# RGS4 inh: inhibitors of human RGS4; P49798; HEK293 M3R/RGS4 inducible, Fluo-4 calcium flux; active compounds read high; triggered by carbachol at its EC20; B-score at 10 µM; 310,000 tested, 0.45% active;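 active means B-score, a plate-corrected calcium signal, over three deviations above library mean, with baseline fluorescence within five deviations of library mean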;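 further: RGS4 expression induced by doxycycline in cells with stable M3 receptor; B-score is computed from the integrated fluorescence ratio over baseline after carbachol; higher B-score means a larger calcium signal and so more RGS4 inhibition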
# Target sequence (P49798 whole entry, looked up): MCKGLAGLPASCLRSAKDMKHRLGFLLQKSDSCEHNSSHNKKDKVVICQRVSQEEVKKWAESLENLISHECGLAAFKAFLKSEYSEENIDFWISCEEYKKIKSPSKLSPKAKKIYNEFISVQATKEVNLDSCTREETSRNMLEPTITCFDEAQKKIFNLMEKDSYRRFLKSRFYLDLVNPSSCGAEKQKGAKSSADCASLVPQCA
# MrgX1 antagonist: antagonists of human MrgX1 receptor; AID 588676; B-score at 10 µM; MRGX1-HEK293 calcium flux, Fluo-4, BAM8-22 antagonism; active compounds read low; 310,000 tested, 1.3% active;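 active means calcium-response B-score plate-corrected more than 3 library SD below zero, starting fluorescence within 5 deviations, no agonist response on first addition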;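 further: peak minus trough fluorescence over baseline after final BAM8-22 challenge near maximal dose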
# MrgX1 ag: agonists of human MrgX1 receptor; MrgX1-HEK293 cells, Fluo-4 calcium fluorescence, agonist mode; active compounds read high; B-score at 10 µM; 310,000 tested, 0.44% active;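 active means calcium response B-score plate-corrected fluorescence ratio at least 3 library SD, with starting fluorescence B-score inside 5 SD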
#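 System – MrgX1-expressing HEK293 cells · Incubation – cells plated overnight, dye loaded 0.5 h 37 °C, 0.5 h room temperature · Technique – kinetic Fluo-4 NW fluorescence of intracellular calcium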
# RGS4 pot: RGS4 potentiation or activation; HEK293 M3R/inducible RGS4, carbachol calcium flux Fluo4; active compounds read low; B-score at 10 µM; 310,000 tested, 0.92% active; AID 463111;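 active means B-score of the integrated calcium signal more than 4 SD below the library mean, with starting fluorescence not abnormally high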;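 further: negative B-score means reduced calcium response which marks RGS4 activation or potentiation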
#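 Material: Inducible-RGS4 HEK293 cells carrying M3 receptor; also added: carbachol at ECmax as muscarinic agonist stimulus; incubation: compound preincubation 20 min at room temperature before agonist; signal: Fluo4-AM (2 µM) calcium-flux fluorescence, kinetic read; measure: integrated calcium ratio converted to B score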
# RGS4 activ val: confirmation of RGS4 activators | shares compounds with RGS4 pot | HEK293 M3R/RGS4 inducible, carbachol calcium flux Fluo4 | inhibition, % at 10 µM | 1,100 tested, 89% active;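 active means inhibition above 3 SD of the buffer control wells, cut at about 41% in these data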;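 further: signal is the integrated peak-minus-minimum Fluo4 fluorescence over baseline ratio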
# RGS4 act ctr: RGS4 activator counter-screen hit in non-induced cells; 1,100 tested, 82% active; AID 602283; inhibition, % at 10 µM; shares compounds with RGS4 pot; HEK293 M3R non-induced RGS4, Fluo4 calcium flux; after carbachol challenge at its EC90;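 active means inhibition exceeding 3 SD of buffer-only control wells, cut at about 26% in these data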;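 further: percent drop in integrated peak-minus-baseline over baseline Fluo4 ratio after carbachol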
# Numbers without * were called inactive; i = inactive; . = no result given.
SMILES,MrgX1 allo act,RGS4 inh,MrgX1 antagonist,MrgX1 ag,RGS4 pot,RGS4 activ val,RGS4 act ctr
Brc1ccc2c(c1)C(OC1CN3CCC1CC3)c1ccccc1CS2 (stereo not given),i,i,i,i,-14*,94*,90*
C[n+]1c(-c2ccccc2)cc(-c2ccc(O)cc2)cc1-c1ccccc1,i,i,i,i,i,.,.
COc1ccc(OCC#CCN2CCC(C)CC2)cc1,i,i,i,i,i,.,.
CSc1nc(N2CCN(C)CC2)c2ccccc2n1,i,i,i,i,i,.,.
CCN(CC)c1ccc(N=Cc2c(O)n(Cc3ccco3)c(=O)[nH]c2=O)cc1,i,i,i,i,i,.,.
CN1CCN(c2ccc([N+](=O)[O-])c(N3CCCCC3)c2)CC1,i,i,i,i,i,.,.
CCCn1ncc(CN2CCCC(C(=O)c3cccc(OC)c3)C2)c1C (stereo not given),i,i,i,i,-9.1*,91*,70*
C=CCn1c(C)c(C=C2C(=O)NC(=O)NC2=O)c2ccccc21,i,i,i,39*,i,.,.
COc1ccc(C(=O)C2CCCN(Cc3ccc(C)s3)C2)c(OC)c1 (stereo not given),i,i,i,i,i,.,.
C[C@H]1CCC[C@H](O)CCCCCc2cc(O)cc(O)c2C(=O)O1,i,i,i,i,i,.,.
O=C(c1cccs1)C1CN2CCC1CC2 (stereo not given),i,i,i,i,-9.3*,60*,0
Cc1ccc(-c2nc3ccccc3c(=O)n2-c2cc(C)ccn2)cc1,i,i,i,i,i,.,.
O=C(O)C1Cc2ccccc2N2CCCC12 (stereo not given),i,i,i,i,i,.,.
Cc1cc(OCC(=O)N2CCC(C(=O)O)CC2)c2c3c(c(=O)oc2c1)CCC3,i,i,i,i,i,.,.
C=CCN1C(=O)NC(=O)/C(=C/c2cc3c4c(c2)CCCN4CCC3)C1=O,i,i,i,i,i,.,.
CC(=O)N(C)CC#CCN1CCCC(CO)C1 (stereo not given),i,i,i,i,i,.,.
O=c1[nH]c(=S)[nH]c(O)c1/C=N/N1CCOCC1,i,i,i,i,i,.,.
CN(CC(=O)Nc1ccccc1-c1ccccc1)C1CCCCC1,i,i,i,i,-9.6*,92*,55*
COc1ccc(CC(C)NCCC(c2ccccc2)c2ccccc2)cc1 (stereo not given),i,i,i,i,-7.4*,.,.
COc1cc2c(cc1OC)C(C(=O)N(C)C1CCCCC1)C1CCCCN1C2=O (stereo not given),i,i,i,i,i,.,.
COC(=O)c1ccc(COc2cc(C)cc3oc(=O)c4c(c23)CCCC4)o1,i,i,i,i,-11*,79*,46*
OC(CC#CCN1CCCCCC1)(c1ccccc1)C1CCCC1 (stereo not given),i,i,i,i,-7.7*,93*,95*
CC(Cc1ccccc1)N1C(=O)c2ccccc2C1=O (stereo not given),i,i,i,i,i,.,.
CCn1ccnc1CN1CCCC(C(=O)c2ccc(SC)cc2)C1 (stereo not given),i,i,i,i,-10*,92*,90*
CSc1ccc(C(=O)C2CCCN(Cc3cccnc3)C2)cc1 (stereo not given),i,i,i,i,-8.5*,68*,26*
SMILES,MrgX1 allo act,RGS4 inh,MrgX1 antagonist,MrgX1 ag,RGS4 pot,RGS4 activ val,RGS4 act ctr
CCn1ccnc1CN1CCCC(C(=O)c2cccc(C(F)(F)F)c2)C1 (stereo not given),i,i,i,i,-9.9*,93*,87*
O=C1NC(=O)C(=Cc2ccc(Oc3ccc([N+](=O)[O-])cc3)cc2)C(=O)N1,7*,i,i,i,i,.,.
COc1cccc(CNC2CN3CCC2CC3)c1OC (stereo not given),i,i,i,i,-7.7*,56*,26*
O=C(c1ccc(Cl)cc1)C1CCCN(Cc2cccc3ncccc23)C1 (stereo not given),i,i,i,i,i,.,.
CCC[N+]12CCC(CC1)C(=C(c1ccccc1)c1ccccc1)C2,i,i,i,i,-12*,90*,64*
CCOP(=S)(NN(Cc1ccccc1)C(=O)c1ccccc1)OCC,i,i,i,i,-14*,0,0
COc1ccc2c(c1)c(C(=O)CN1CCC3(CC1)OCCO3)c(C)n2Cc1ccccc1,i,i,i,i,i,.,.
CC(=O)N1CCC(N2CCCC(C(=O)c3cccc(Cl)c3)C2)CC1 (stereo not given),i,i,i,i,-10*,80*,84*
COc1ccc(-[n+]2c(-c3ccccc3)cc(-c3ccccc3)cc2-c2ccccc2)cc1,i,i,-4.9*,i,i,.,.
OC(CNCCc1c[nH]c2ccccc12)c1ccccc1 (stereo not given),i,i,i,i,i,.,.
c1ccc(C(OCCN2CCNCC2)c2ccccc2)cc1,i,i,i,i,-9.5*,92*,74*
CC1(C(O)(C#CCN2CCCCC2)c2ccccc2)CCCC1 (stereo not given),i,i,i,i,-7.6*,93*,89*
